Screening data (PubChem BioAssay)
G6PDH CS: L. mesenteroides G6PDH inhibitors, counter-screen for G6PDH-coupled screening assays, biochemical, Leuconostoc mesenteroides enzyme. glucose-6-phosphate dehydrogenase [Leuconostoc mesenteroides]. Purified L. mesenteroides G6PDH, diaphorase/resazurin coupled fluorescence, 45 min. inhibition, % at 5 µM. 200,000 compounds, 0.12% hits; in the data active means inhibition above about 50%
Diaph act CS: compounds boosting diaphorase resazurin reduction – biochemical, uHTS, resorufin fluorescence, counter-screen for diaphorase-coupled primary assays, primary screen; Diaphorase/resazurin coupled assay, 16 min; active compounds read high; 1 = vehicle wells, 0 = NADH-free wells; activation factor at 20 µM; 190,000 compounds, 0.005% hits; AID 1229, 2008;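 active means diaphorase activity raised at least twofold by the compound at 20 µM; inactive means activation factor below 2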
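Material: purified diaphorase enzyme from Clostridium kluyveri; Also added: 0.114 mM NADH and 0.1 mM resazurin, final amounts; Doses: single compound dose of 20 µM, 1% DMSO final; Times: 16 min enzyme reaction, ambient temperature; Detection: resorufin fluorescence, excitation 544 nm, emission 590 nm; Measure: increased resorufin signal from activators or reducing compounds.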
Diaphorase inh: diaphorase inhibitors and chemical oxidizers, primary screen, counter-screen for diaphorase-coupled primary assays, biochemical, uHTS, resorufin fluorescence; diaphorase resazurin-to-resorufin fluorescence, NADH, 16 min; bacterial (C. kluyveri) enzyme, not human; inhibition, % at 20 µM; 190,000 compounds, 0.69% hits; AID 1217, 2008;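 active means primary screen inhibition at 20 µM above a set limit, cut at about 50% in these data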;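 further: plate controls were DMSO with full reaction for no effect and wells lacking NADH for full effect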
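Assay system – diaphorase enzyme from Clostridium kluyveri · Amount – diaphorase 0.14 U/mL (working solution) · Times – reaction incubation of 16 min at room temperature · Controls – No-NADH positive control and DMSO neutral control · Signal – resorufin fluorescence 544/590 nm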
PMI activator: activators of human PMI, primary screen, biochemical, fluorescence intensity, near-Km mannose 6-phosphate; Mannose-6-phosphate isomerase (Homo sapiens), P34949; purified human PMI, coupled resazurin fluorescence, 20 min; active compounds read high; 1 = vehicle control, 0 substrate-free wells; activation factor at 20 µM; 190,000 compounds, 0.005% hits; AID 1214, 2008;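 active means activation factor of 2 or more at 20 µM, relative to plate controls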
Target sequence (P34949 whole entry, looked up): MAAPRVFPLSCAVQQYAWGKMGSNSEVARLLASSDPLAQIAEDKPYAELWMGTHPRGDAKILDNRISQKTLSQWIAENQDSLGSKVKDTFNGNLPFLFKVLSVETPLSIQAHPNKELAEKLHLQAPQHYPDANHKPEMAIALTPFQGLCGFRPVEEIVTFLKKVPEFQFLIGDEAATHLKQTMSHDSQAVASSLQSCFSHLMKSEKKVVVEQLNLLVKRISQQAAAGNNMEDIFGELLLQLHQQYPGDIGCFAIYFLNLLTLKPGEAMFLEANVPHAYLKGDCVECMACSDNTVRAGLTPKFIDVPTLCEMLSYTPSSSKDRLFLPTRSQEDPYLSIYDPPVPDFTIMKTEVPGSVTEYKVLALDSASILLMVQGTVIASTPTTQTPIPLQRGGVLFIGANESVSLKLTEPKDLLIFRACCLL
PMI act hi M6P: human PMI activators, high substrate, primary screen, biochemical, fluorescence intensity, near-saturating mannose 6-phosphate; coupled PMI enzyme assay, resazurin fluorescence, 20 min; active compounds read high; 1 = untreated enzyme, 0 = substrate-free blank; AID 1216, 2008; 190,000 compounds, 0.34% hits; activation factor at 20 µM; Mannose-6-phosphate isomerase (Homo sapiens), P34949;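 active means activation factor of 2 or more at 20 µM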
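test system = human PMI in coupled enzyme assay | medium = HEPES-buffered pH 7.4 with magnesium and detergent | also added = 1.0 mM mannose-6-phosphate substrate with 0.22 mM NADP+ | compound = 20 µM single dose | times = 20 min incubation at room temperature | measured by = resorufin fluorescence (Ex 544/Em 590 nm) from resazurin via diaphorase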
The depositor's hits bear a star. In the library only some 1.1% were active in any assay of this set; here they are far more common.

SMILES | G6PDH CS | Diaph act CS | Diaphorase inh | PMI activator | PMI act hi M6P
COc1ccc2oc(=O)c(C(=O)C[n+]3cccc(C)c3)cc2c1 | 22 | 0.5 | 49 | 1.2 | 0.7
O=C(COc1ccccc1[N+](=O)[O-])Nc1ccc(N2CCN(C(=O)c3cccs3)CC2)cc1 | 6 | 0.8 | 22 | 0.9 | 0.9
C=CCn1c(C(C)(C)C)nc2ccccc21 | 6 | 0.8 | 16 | 1 | 1
CCNC(=S)N1CCC(n2cnc3ccccc32)CC1 | 6 | 0.9 | 14 | 1 | 1
CC(Sc1ccc2c(c1)OCCO2)C(=O)Nc1ccc2c(c1)OCO2 (centres undefined) | 5 | 0.8 | 25 | 1 | 1
CCN(CC)CCCNC1=C(Cl)C(=O)c2ccccc2C1=O | 54* | 0.8 | 22 | 0.8 | 0.4
Clc1ccc(N/N=C/c2cccnc2)cc1 | -12 | 0.9 | 7 | 1.6 | 2.4*
O=C(NC(=S)NCCN1CCOCC1)c1ccc(F)cc1 | 12 | 0.9 | 7 | 1 | 1
O/C(=C\c1nc2ccccc2nc1/C=C(\O)c1ccccc1)c1ccccc1 | 51* | 0.8 | 23 | 1.3 | 0.8
CCOC(=O)C(NS(=O)(=O)c1ccccc1)(C(F)(F)F)P(=O)(OCC(C)C)OCC(C)C (centres undefined) | 4 | 1 | -4 | 1.8 | 2*
COc1ccc(NC(=O)C2CCCN2C(=O)Oc2ccccc2)cc1 (centres undefined) | 15 | 1.1 | -15 | 1 | 1
CCCCn1c(N)c(C(=S)NC(=O)CC(C)C)c(=O)n(C)c1=O | -8 | 0.4 | 59* | 1 | 1
CN(C)CCCNC(NC(=O)c1cccs1)C(Cl)(Cl)Cl (centres undefined) | 22 | 1 | 4 | 1 | 1.1
Cc1ccc(C)c(S(=O)(=O)N=Nc2c(O)[nH]c3ccccc23)c1 | 11 | 1.1 | -10 | 1.8 | 2.1*
COc1cc(-c2cc(=O)c3c(O)c(OC)c(OC)c(O)c3o2)ccc1O | 20 | 0.3 | 66* | 0.6 | 0.6
COc1ccc(C2CC(c3cccs3)=NN2c2nc(-c3ccccc3)cs2)cc1OC (centres undefined) | -22 | 1 | 4 | 1.6 | 2.1*
O=C(CN1C(=O)C2CCCCC2C1=O)N1CCN(c2ccc(F)cc2)CC1 (centres undefined) | 10 | 0.9 | 10 | 1 | 1
Cc1ccc(S(=O)(=O)NNc2ccccc2)c(C)c1 | 8 | 1 | 3 | 1.7 | 2.7*
Cc1cc2nc[nH]c2cc1[N+](=O)[O-] | 5 | 0.9 | 11 | 1 | 0.9
Cc1ccccc1NC1=C/C(=N\S(=O)(=O)c2cccs2)c2ccccc2C1=O | 55* | 0.8 | 24 | 0.7 | 0.8
COc1cc(CN2CCC(C(=O)NC3CCCC3)CC2)cc(OC)c1O | 53* | 0.5 | 46 | 0.6 | 0.4
Cc1c(C(=O)N/N=C/c2cccs2)nc2ccccn12 | 6 | 0.9 | 8 | 1 | 1
Clc1ccc(-c2ccc(/C=N/Nc3cc(N4CCOCC4)nc(N4CCOCC4)n3)o2)cc1 | 9 | 0.7 | 29 | 0.5 | 0.5
O=C(COc1ccccc1C(=O)N/N=C\c1ccc(O)c(O)c1)N/N=C/c1ccc(O)c(O)c1 | 1 | 0.3 | 70* | 0.4 | 0.8
Cc1cc(C(=O)CSc2n[nH]c(-c3ccccc3F)n2)c(C)n1Cc1cccs1 | 0 | 0.5 | 50* | 0.8 | 1
SMILES | G6PDH CS | Diaph act CS | Diaphorase inh | PMI activator | PMI act hi M6P
O=C(O)c1cccc(N/N=C/c2ccc(-c3ccccc3)cc2)c1 | -3 | 0.8 | 22 | 1.7 | 2.7*
O=c1c2cc(Br)ccc2nc(-c2ccc([N+](=O)[O-])cc2)n1O | 9 | 0.8 | 17 | 1 | 1.2
O=C(N/N=C/c1ccncc1)c1cccc(N/N=C/c2ccncc2)c1 | -4 | 1.1 | -13 | 1.4 | 1.2
Cc1ccc(S(=O)(=O)/N=C2\C(=O)c3ccccc3C([O-])=C2n2cc[n+](CCC(C)C)c2)cc1 | 53* | 0.9 | 12 | 0.9 | 0.5
O=C(Nc1ccc2nc(-c3ccco3)c(-c3ccco3)nc2c1)N1CCN(c2ccccn2)CC1 | 24 | 0.3 | 70* | 1 | 0.6
S=c1[nH]nc(-c2ccco2)n1/N=C/c1ccccn1 | -1 | 0.7 | 29 | 0.8 | 0.9
COc1ccc(/C=C/C(=O)C23CC4CC(CC(C4)C2)C3)cc1CN1CCOCC1 | 4 | 1 | 0 | 0.8 | 0.9
Cc1cc(N=Cc2c(O)n(-c3ccc(C)c(C)c3)c(=O)c3ccccc23)no1 | 4 | 0.8 | 22 | 0.8 | 1
C/C(=N\Nc1nc(-c2ccc(C)cc2C)cs1)c1cc2ccccc2oc1=O | -7 | 0.9 | 8 | 0.9 | 1.1
COCCCNC(=S)Nc1ccc(CC(=O)O)cc1 | 19 | 0.9 | 10 | 1 | 1
Cc1ccc(C)c(NC(=S)N(C)CCO)c1 | -2 | 1.1 | -7 | 1.1 | 1
N#Cc1c(N)sc(=S)c2c1CCN(Cc1ccccc1)C2 | -45 | 0.2 | 82* | 0.9 | 1.5
COc1cc(C2C3=C(CCCC3=O)Nc3[nH]n(-c4ccccc4)c(=O)c32)cc(OC)c1OC (centres undefined) | 3 | 0.9 | 7 | 1.5 | 1.5
CN(O)/C=c1/ccc2c(n1)C(=O)C=CC=2 | 58* | 0.3 | 69* | 0.3 | 0.3
Cc1ccc(S(=O)(=O)Nc2ccc3c(c2)nc2n3CCN(Cc3ccccc3)C2)cc1 | -1 | 0.8 | 16 | 1.5 | 2.2*
O=C(N=Nc1ccc(NOC(=O)c2ccccc2Br)cc1)c1ccccc1O | -2 | 0.4 | 65* | 0.7 | 0.3
O=C(O)c1cccc(NC(=S)N/N=C/c2ccccc2OCc2cccc(Br)c2)c1 | -6 | 0.4 | 57* | 1 | 1
